Reference: ChEMBL document CHEMBL3232768, “Structure-activity relationships of β-hydroxyphosphonate nucleoside analogues as cytosolic 5'-nucleotidase II potential inhibitors: synthesis, in vitro evaluation and molecular modeling studies” (Eur J Med Chem, 2014)

Assays:
Homo sapiens = species on record: Homo sapiens; assay: Inhibition of recombinant C-terminal His-tagged cN2 N-terminal 30 amino acid deletion mutant (unknown origin) expressed in Escherichia coli BL21 using IMP as substrate at 1 mM after 5 mins by green malachite phosphate assay
In short: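 Enzyme was purified from E. coli BL21 carrying pET24b by His-Trap affinity and then Superdex 75 gel filtration. Final enzyme was 0.1 in 50 mM imidazole pH 6.5, 500 mM NaCl, 10 mM MgCl₂, 1 mM DTT on ice. The reaction was started with 50 IMP plus equimolar Mg²⁺ and run 5 min at 37 °C. Malachite green reagent stopped it; released phosphate was read above 630 nm against a phosphate calibration curve.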

[1] = Competitive inhibition of recombinant C-terminal His-tagged cN2 N-terminal 30 amino acid deletion mutant (unknown origin) expressed in Escherichia coli BL21 using IMP as substrate by double reciprocal plot analysis; parameters: species or system Homo sapiens
In short: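 Kinetic assay with His-Trap and Superdex 75-purified enzyme at 0.1. Buffer was 50 mM imidazole pH 6.5, 500 mM NaCl, 10 mM MgCl₂, 1 mM DTT, with enzyme and substrate freshly prepared in it. Rate constants were measured at IMP from 200 to 3 mM to derive Ki. It was also used for compounds that react with the malachite green colorant.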

SMILES | inhibition (Homo sapiens) [%] | Ki [1] [mM]
O=c1ccn([C@@H]2O[C@H]([C@H](O)CP(=O)(O)O)[C@@H](O)[C@@H]2O)c(=O)[nH]1 | 25 | > 100
CCOP(=O)(C[C@@H](O)[C@H](CO)O[C@H](CO)n1ccc(=O)[nH]c1=O)OCC | 10 | –
CCOP(=O)(C[C@@H](O)[C@H](CO)O[C@H](CO)n1ccc(N)nc1=O)OCC | 21 | –
CC(C)(C)C#Cc1cn([C@@H]2O[C@H]([C@H](O)CP(=O)(O)O)[C@@H](O)[C@H]2O)c(=O)nc1N | 46 | 7.33
CCOP(=O)(C[C@@H](O)[C@H]1O[C@@H](n2ccc(=O)[nH]c2=O)[C@@H](O)[C@@H]1O)OCC | 2 | –
Nc1ccn([C@@H]2O[C@H]([C@H](O)CP(=O)(O)O)[C@@H](O)[C@H]2O)c(=O)n1 | 85 | 1.74
Nc1ccn([C@@H](CO)O[C@@H](CO)[C@H](O)CP(=O)(O)O)c(=O)n1 | 45 | 4.06
CCCCC#Cc1cn([C@@H]2O[C@H]([C@H](O)CP(=O)(O)O)[C@@H](O)[C@H]2O)c(=O)[nH]c1=O | 45 | –
CCCCC#Cc1cn([C@@H]2O[C@H]([C@H](O)CP(=O)(O)O)[C@@H](O)[C@H]2O)c(=O)nc1N | 40 | –
Nc1ccn([C@@H]2O[C@H]([C@H](O)CP(=O)(O)O)[C@@H](O)[C@@H]2O)c(=O)n1 | 80 | 0.978
Nc1nc(=O)n([C@@H]2O[C@H]([C@H](O)CP(=O)(O)O)[C@@H](O)[C@H]2O)cc1/C=C/c1ccccc1 | – | 1.14
O=c1[nH]c(=O)n([C@@H]2O[C@H]([C@H](O)CP(=O)(O)O)[C@@H](O)[C@H]2O)cc1/C=C/c1ccccc1 | – | 3.36
Nc1ccn([C@@H]2O[C@H]([C@H](O)CP(=O)(O)O)[C@H](O)[C@@H]2O)c(=O)n1 | 35 | 11.1
O=c1[nH]c(=O)n([C@@H]2O[C@H]([C@H](O)CP(=O)(O)O)[C@@H](O)[C@H]2O)cc1C#Cc1ccccc1 | – | 2.18
O=c1ccn([C@@H]2O[C@H]([C@@H](O)CP(=O)(O)O)[C@@H](O)[C@H]2O)c(=O)[nH]1 | 43 | –
CC(C)(C)C#Cc1cn([C@@H]2O[C@H]([C@H](O)CP(=O)(O)O)[C@@H](O)[C@H]2O)c(=O)[nH]c1=O | – | 5.94
O=c1[nH]c(=O)n([C@@H]2O[C@H]([C@H](O)CP(=O)(O)O)[C@@H](O)[C@H]2O)cc1-c1ccccc1 | 24 | –
O=c1ccn([C@@H]2O[C@H]([C@H](O)CP(=O)(O)O)[C@@H](O)[C@H]2O)c(=O)[nH]1 | 72 | 2.08
CCOP(=O)(C[C@@H](O)[C@H]1O[C@@H](n2ccc(N)nc2=O)[C@H](O)[C@@H]1O)OCC | 18 | –
O=c1ccn([C@@H]2O[C@H]([C@H](O)CP(=O)(O)O)[C@H](O)[C@@H]2O)c(=O)[nH]1 | 25 | > 50
Nc1nc(=O)n([C@@H]2O[C@H]([C@H](O)CP(=O)(O)O)[C@@H](O)[C@H]2O)cc1-c1ccccc1 | 60 | 2.01
O=c1ccn([C@@H]2O[C@H]([C@H](O)CP(=O)(O)O)[C@H](O)[C@H]2O)c(=O)[nH]1 | 25 | –
CCOP(=O)(C[C@@H](O)[C@H]1O[C@@H](n2ccc(=O)[nH]c2=O)[C@H](O)[C@@H]1O)OCC | 11 | –
CCOP(=O)(C[C@@H](O)[C@H]1O[C@@H](n2ccc(N)nc2=O)[C@@H](O)[C@@H]1O)OCC | 20 | –
Nc1ccn([C@@H]2O[C@H]([C@H](O)CP(=O)(O)O)[C@H](O)[C@H]2O)c(=O)n1 | 48 | 8.9
Nc1ccn([C@@H]2O[C@H]([C@@H](O)CP(=O)(O)O)[C@@H](O)[C@H]2O)c(=O)n1 | 42 | –
O=c1ccn([C@@H](CO)O[C@@H](CO)[C@H](O)CP(=O)(O)O)c(=O)[nH]1 | 20 | –
Nc1nc(=O)n([C@@H]2O[C@H]([C@H](O)CP(=O)(O)O)[C@@H](O)[C@H]2O)cc1C#Cc1ccccc1 | – | 8.85
CCOP(=O)(C[C@@H](O)[C@H]1O[C@@H](n2ccc(=O)[nH]c2=O)[C@H](O)[C@H]1O)OCC | 26 | –
